In ChEMBL document CHEMBL2429772, “Selective arylsulfonamide inhibitors of ADAM-17: hit optimization and activity in ovarian cancer cell models” (J Med Chem, 2013) one finds IC50 and Activity data, which are given here for five molecules.

Data set [1] deals with T1, Disintegrin and metalloproteinase domain-containing protein 17 (Homo sapiens, UniProt P78536). The data set is described as follows: Inhibition of ADAM-17 in human A2780 cells assessed as inhibition of pervanadate-induced sALCAM release incubated for 30 mins prior to pervanadate induction measured after 90 mins by ELISA. It counts as cell-based.
The test system of another data set is SK-OV-3. Kind of data set: Cytotoxicity against human SKOV3 cells transfected with luciferase gene assessed as cell viability at 0.01 to 10 uM after 24 to 72 hrs by MTT assay. The data set is classed as cell-based. The conditions noted are these: sk-ov-3, 10 µM.
For data set [2], the target named is T1, Disintegrin and metalloproteinase domain-containing protein 17. Kind of data set: Inhibition of ADAM-17 in human A2774 cells assessed as inhibition of pervanadate-induced sALCAM release incubated for 30 mins prior to pervanadate induction measured after 90 mins by ELISA. It counts as cell-based.
Data set [3] has the same target. Kind of data set: Inhibition of ADAM-17 in human A2780 cells assessed as inhibition of EGF-induced sALCAM release incubated for 30 mins prior to EGF induction measured after 18 hrs by ELISA. The data set is classed as cell-based.
Data set [4] can be described thus: Cytotoxicity against human A2774 cells assessed as cell viability at 0.01 to 10 uM after 24 to 72 hrs by MTT assay. It counts as cell-based. The settings on record: a2774, 10 µM.
Data set [5] addresses T1, Disintegrin and metalloproteinase domain-containing protein 17. The data set is described as follows: Inhibition of ADAM-17 in human SKOV3 cells transfected with luciferase gene assessed as inhibition of pervanadate-induced sALCAM release incubated for 30 mins prior to pervanadate induction measured after 90 mins by ELISA. It counts as cell-based, SK-OV-3.
For data set [6] the target is unchanged. Kind of data set: Inhibition of ADAM-17 in human SKOV3 cells transfected with luciferase gene assessed as inhibition of EGF-induced sALCAM release incubated for 30 mins prior to EGF induction measured after 18 hrs by ELISA. The data set is classed as cell-based, SK-OV-3.
For another data set, the system named is A2780. Kind of data set: Cytotoxicity against human A2780 cells assessed as cell viability at 0.01 to 10 uM after 24 to 72 hrs by MTT assay. It counts as cell-based. The settings on record: a2780, 10 µM.
Data set [7] addresses T1, Disintegrin and metalloproteinase domain-containing protein 17. The data set is described as follows: Inhibition of ADAM-17 in human A2774 cells assessed as inhibition of EGF-induced sALCAM release incubated for 30 mins prior to EGF induction measured after 18 hrs by ELISA. The data set is classed as cell-based.
Data set [8] concerns the target Matrix metalloproteinase-14 (Homo sapiens, UniProt P50281). Kind of data set: Inhibition of recombinant human MMP-14 catalytic domain using Mca-Lys-Pro-Leu-Gly-Leu-Dap(Dnp)-Ala-Arg-NH2 as substrate incubated for 4 hrs measured every 15 secs for 20 mins by fluorimetric assay. The gist of the method:
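MMP-14 catalytic domain was used at 1.0 nM final with no activation step. It was incubated with inhibitor for 4 h at 25 °C in Tris 50 mM pH 7.5 buffer with NaCl 150 mM, CaCl2 10 mM, 0.05% Brij-35 and 1% DMSO. Substrate was at 2 µM final, ex 325/em 400 nm, duplicate wells. IC50 was fitted by vi/vo = 1/(1+[I]/IC50).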

The next data set has as its target T2, Interstitial collagenase (Homo sapiens, UniProt P03956).
T2 sequence (P03956 whole entry): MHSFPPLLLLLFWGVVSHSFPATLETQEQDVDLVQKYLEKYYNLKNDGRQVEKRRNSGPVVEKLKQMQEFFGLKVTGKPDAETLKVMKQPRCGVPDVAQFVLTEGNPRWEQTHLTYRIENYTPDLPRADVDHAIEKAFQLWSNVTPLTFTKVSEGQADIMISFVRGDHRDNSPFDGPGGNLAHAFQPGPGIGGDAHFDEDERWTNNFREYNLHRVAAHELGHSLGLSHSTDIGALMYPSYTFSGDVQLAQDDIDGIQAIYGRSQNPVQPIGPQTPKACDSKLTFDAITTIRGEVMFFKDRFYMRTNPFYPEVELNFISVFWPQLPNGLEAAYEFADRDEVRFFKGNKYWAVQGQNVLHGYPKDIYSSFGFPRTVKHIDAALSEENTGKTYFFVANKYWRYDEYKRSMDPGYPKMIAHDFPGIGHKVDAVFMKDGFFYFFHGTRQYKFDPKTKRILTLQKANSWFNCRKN
Kind of data set: Inhibition of recombinant human MMP-1 using Mca-Lys-Pro-Leu-Gly-Leu-Dap(Dnp)-Ala-Arg-NH2 as substrate incubated for 4 hrs measured every 15 secs for 20 mins by fluorimetric assay. In short, it runs like this:
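Pro-MMP-1 was activated with 2 mM APMA for 2 h at 37 °C. Enzyme (2.0 nM final) was incubated with inhibitor in Tris 50 mM pH 7.5, NaCl 150 mM, CaCl2 10 mM, 0.05% Brij-35, 1% DMSO for 4 h at 25 °C. Substrate was added at 2 µM final. Fluorescence (ex 325/em 400 nm) was read for initial rates, in duplicate. IC50 came from vi/vo = 1/(1+[I]/IC50).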

The target in data set [9] is T1, Disintegrin and metalloproteinase domain-containing protein 17. The data set is described as follows: Inhibition of recombinant human ADAM-17 using Mca-Lys-Pro-Leu-Gly-Leu-Dap(Dnp)-Ala-Arg-NH2 as substrate incubated for 30 mins measured every 15 secs for 20 mins by fluorimetric assay. In short, it runs like this: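 Enzyme at 5 nM final was preincubated with inhibitor for 30 min at 37 °C in Tris 25 mM pH 9, ZnCl2 25 µM, 0.005% Brij-35. Substrate was at 2 µM final. Fluorescence increase (ex 325/em 400 nm) gave initial rates, in duplicate. IC50 was derived from vi/vo = 1/(1+[I]/IC50).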

Data set [10] has as its target Matrix metalloproteinase-9 (Homo sapiens, UniProt P14780). Kind of data set: Inhibition of recombinant human MMP-9 using Mca-Lys-Pro-Leu-Gly-Leu-Dap(Dnp)-Ala-Arg-NH2 as substrate incubated for 4 hrs measured every 15 secs for 20 mins by fluorimetric assay. In short, it runs like this: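 Pro-MMP-9 was activated with 1 mM APMA for 1 h at 37 °C and used at 1.3 nM final. Inhibitor was incubated with enzyme for 4 h at 25 °C in Tris 50 mM pH 7.5, NaCl 150 mM, CaCl2 10 mM, 0.05% Brij-35, 1% DMSO. Substrate was at 2 µM final, ex 325/em 400 nm, in duplicate. IC50 was obtained from vi/vo = 1/(1+[I]/IC50).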

Data set [11] deals with 72 kDa type IV collagenase (Homo sapiens, UniProt P08253). Kind of data set: Inhibition of recombinant human MMP-2 using Mca-Lys-Pro-Leu-Gly-Leu-Dap(Dnp)-Ala-Arg-NH2 as substrate incubated for 4 hrs measured every 15 secs for 20 mins by fluorimetric assay. In short, it runs like this: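 Pro-MMP-2 was activated with 2 mM APMA for 1 h at 37 °C and used at 0.56 nM final. It was preincubated with inhibitor for 4 h at 25 °C in Tris 50 mM pH 7.5 buffer containing NaCl, CaCl2, Brij-35 and 1% DMSO. Substrate was at 2 µM final, ex 325/em 400 nm, run in duplicate. IC50 was taken from initial-velocity ratios, vi/vo = 1/(1+[I]/IC50).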

In data set [12] the target is T3, Disintegrin and metalloproteinase domain-containing protein 10 (Homo sapiens, UniProt O14672).
T3 sequence (O14672 whole entry): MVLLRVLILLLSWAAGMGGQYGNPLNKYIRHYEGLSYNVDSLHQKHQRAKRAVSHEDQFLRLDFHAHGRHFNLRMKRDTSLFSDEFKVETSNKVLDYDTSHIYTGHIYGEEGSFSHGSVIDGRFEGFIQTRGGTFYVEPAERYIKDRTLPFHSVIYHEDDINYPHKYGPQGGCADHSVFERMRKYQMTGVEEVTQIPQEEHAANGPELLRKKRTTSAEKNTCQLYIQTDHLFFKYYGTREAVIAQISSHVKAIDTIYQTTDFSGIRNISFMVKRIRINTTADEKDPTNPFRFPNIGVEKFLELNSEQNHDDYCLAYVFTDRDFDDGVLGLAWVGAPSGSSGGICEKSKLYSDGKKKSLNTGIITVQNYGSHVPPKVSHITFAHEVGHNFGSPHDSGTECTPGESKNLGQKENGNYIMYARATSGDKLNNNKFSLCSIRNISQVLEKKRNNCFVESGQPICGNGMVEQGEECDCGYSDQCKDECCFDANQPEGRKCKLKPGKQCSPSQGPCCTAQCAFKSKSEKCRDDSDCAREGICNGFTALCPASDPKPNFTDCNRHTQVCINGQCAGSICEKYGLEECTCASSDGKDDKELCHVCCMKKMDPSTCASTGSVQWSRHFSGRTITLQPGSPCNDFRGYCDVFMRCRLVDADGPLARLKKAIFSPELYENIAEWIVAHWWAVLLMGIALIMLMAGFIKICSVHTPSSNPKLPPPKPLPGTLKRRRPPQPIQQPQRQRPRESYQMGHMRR
The data set is described as follows: Inhibition of recombinant human ADAM-10 using Mca-Lys-Pro-Leu-Gly-Leu-Dap(Dnp)-Ala-Arg-NH2 as substrate incubated for 1 hr measured every 15 secs for 20 mins by fluorimetric assay. In short, it runs like this:
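Enzyme at 20 nM final was preincubated with inhibitor for 1 h at 37 °C in pH 9 buffer (Tris 25 mM, ZnCl2 25 µM, 0.005% Brij-35). Substrate was at 10 µM final. Fluorescence (ex 325/em 400 nm) was followed for initial velocity, in duplicate. IC50 was calculated with vi/vo = 1/(1+[I]/IC50).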

Some results are limits rather than exact numbers.

Sequence of Matrix metalloproteinase-9 (P14780 whole entry): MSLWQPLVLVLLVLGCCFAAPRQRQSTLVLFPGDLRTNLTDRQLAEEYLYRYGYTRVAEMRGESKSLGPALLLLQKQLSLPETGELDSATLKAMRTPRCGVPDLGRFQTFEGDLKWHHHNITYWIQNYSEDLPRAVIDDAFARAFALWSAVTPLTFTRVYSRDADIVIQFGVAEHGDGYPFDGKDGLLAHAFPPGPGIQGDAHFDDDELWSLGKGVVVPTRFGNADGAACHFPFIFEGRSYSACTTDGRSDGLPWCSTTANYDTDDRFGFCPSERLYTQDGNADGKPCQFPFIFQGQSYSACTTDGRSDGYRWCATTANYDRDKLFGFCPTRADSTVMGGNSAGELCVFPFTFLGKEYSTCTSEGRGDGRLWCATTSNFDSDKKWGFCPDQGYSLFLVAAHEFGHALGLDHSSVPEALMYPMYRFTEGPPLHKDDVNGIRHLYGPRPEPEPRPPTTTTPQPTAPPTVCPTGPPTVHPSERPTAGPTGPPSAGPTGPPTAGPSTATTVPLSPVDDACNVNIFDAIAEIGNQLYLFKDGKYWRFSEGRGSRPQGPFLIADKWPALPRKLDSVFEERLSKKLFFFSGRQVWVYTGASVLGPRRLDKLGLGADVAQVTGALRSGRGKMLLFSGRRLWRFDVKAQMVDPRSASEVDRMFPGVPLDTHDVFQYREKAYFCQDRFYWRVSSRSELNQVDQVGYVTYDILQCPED
Sequence of 72 kDa type IV collagenase (P08253 whole entry): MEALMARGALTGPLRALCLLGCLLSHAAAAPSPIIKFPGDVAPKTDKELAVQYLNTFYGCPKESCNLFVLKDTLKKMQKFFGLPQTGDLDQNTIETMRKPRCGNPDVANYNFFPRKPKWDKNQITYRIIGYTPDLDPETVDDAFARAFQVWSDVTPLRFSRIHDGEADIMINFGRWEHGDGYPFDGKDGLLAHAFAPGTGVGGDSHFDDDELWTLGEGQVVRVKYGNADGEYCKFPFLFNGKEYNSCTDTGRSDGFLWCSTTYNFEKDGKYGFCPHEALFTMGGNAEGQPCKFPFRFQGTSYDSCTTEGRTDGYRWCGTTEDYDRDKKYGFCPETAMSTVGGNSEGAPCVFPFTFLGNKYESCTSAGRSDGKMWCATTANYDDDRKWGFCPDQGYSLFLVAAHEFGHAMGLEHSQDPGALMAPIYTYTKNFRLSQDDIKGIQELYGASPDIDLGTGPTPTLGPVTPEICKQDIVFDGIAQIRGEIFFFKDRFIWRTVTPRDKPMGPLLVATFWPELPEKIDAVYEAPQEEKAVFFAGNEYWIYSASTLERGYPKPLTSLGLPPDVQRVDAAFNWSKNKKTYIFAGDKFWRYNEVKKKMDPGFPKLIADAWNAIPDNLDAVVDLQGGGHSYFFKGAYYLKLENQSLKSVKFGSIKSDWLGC
T1 sequence (P78536 whole entry, the tested form may be a part): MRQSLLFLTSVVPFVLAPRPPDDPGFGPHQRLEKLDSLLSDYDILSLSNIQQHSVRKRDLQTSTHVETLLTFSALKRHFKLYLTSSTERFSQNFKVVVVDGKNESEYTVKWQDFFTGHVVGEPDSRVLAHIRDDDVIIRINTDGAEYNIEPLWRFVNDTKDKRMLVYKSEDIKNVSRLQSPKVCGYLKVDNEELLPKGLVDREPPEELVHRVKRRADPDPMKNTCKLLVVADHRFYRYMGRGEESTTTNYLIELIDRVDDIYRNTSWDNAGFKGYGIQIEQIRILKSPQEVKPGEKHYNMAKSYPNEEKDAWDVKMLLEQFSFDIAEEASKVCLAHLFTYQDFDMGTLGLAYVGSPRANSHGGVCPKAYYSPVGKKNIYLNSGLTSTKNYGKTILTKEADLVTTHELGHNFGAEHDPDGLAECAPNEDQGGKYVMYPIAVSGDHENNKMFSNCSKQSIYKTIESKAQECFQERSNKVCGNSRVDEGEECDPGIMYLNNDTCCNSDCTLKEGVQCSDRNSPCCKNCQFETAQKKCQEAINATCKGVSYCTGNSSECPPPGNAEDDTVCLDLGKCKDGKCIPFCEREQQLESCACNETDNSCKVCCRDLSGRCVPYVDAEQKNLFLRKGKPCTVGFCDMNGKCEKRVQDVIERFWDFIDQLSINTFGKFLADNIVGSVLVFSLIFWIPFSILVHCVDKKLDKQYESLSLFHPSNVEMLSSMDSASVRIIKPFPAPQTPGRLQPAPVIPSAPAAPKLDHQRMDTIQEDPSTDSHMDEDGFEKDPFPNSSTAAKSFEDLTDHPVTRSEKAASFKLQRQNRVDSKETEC

Take `CC#CCOc1ccc(S(=O)(=O)N[C@H](CCNC(=O)OCc2ccccc2)C(=O)NO)cc1`: the IC50 in data set [1] was less than 0.01 µM; in data set [2], 0.026 µM; in data set [3] it was 1.44 µM; in data set [5] it was 0.014 µM; in data set [6] it was 0.966 µM. Further, the Activity entry (with SK-OV-3; in data set [4]; in the data set with A2780) was “Non-toxic” in each case.

As for `O=C(CNS(=O)(=O)c1ccc(OCc2cc(Br)cc(Br)c2)cc1)NO`, the IC50 was 0.84 µM in data set [1]; more than 10 µM in data set [7]; more than 10 µM in data set [2]; more than 10 µM in [3]; 113 µM in [8]; more than 500 µM at Interstitial collagenase. Besides, the IC50 in data set [9] was 0.105 µM; in [10] it was 51 µM; in data set [5] it was 5.3 µM; in data set [11] it was 1.75 µM; in data set [6], more than 10 µM; in [12], 39 µM. Besides, the Activity entry (with SK-OV-3; in data set [4]; in the data set with A2780) was “Non-toxic” throughout.

In the case of `O=C(NCC[C@@H](NS(=O)(=O)c1ccc(OCc2cc(Br)cc(Br)c2)cc1)C(=O)NO)OCc1ccccc1`, the IC50 was 0.825 µM in data set [1]; more than 10 µM in [7]; 1.39 µM in data set [2]; more than 10 µM in data set [3]; 104 µM in data set [8]; 400 µM at Interstitial collagenase. Also, the IC50 was 0.043 µM in [9]; 11 µM in data set [10]; 2.1 µM in [5]; 4.1 µM in data set [11]; 9.52 µM in [6]; 8.2 µM in data set [12]. For the same molecule, the Activity entry (with SK-OV-3; in data set [4]; in the data set on A2780) was “Non-toxic” in each case.

Regarding `O=C(NCCC[C@@H](NS(=O)(=O)c1ccc(OCc2cc(Br)cc(Br)c2)cc1)C(=O)NO)OCc1ccccc1`, the IC50 in data set [1] is 0.349 µM; in [7], 7.63 µM; in [2], 0.274 µM; in data set [3], 10 µM; in data set [8], 68 µM; on Interstitial collagenase it was 370 µM. In addition, the IC50 in [9] was 0.011 µM; in data set [10], 4.4 µM; in data set [5], 0.35 µM; in data set [11], 1.44 µM; in data set [6] it was 5.64 µM; in data set [12] it was 0.3 µM. Also, the Activity result (in the data set with SK-OV-3; in data set [4]; with A2780) was “Non-toxic” each time.

Consider `NC(=O)NCCC[C@@H](NS(=O)(=O)c1ccc(OCc2cc(Br)cc(Br)c2)cc1)C(=O)NO`, for which the IC50 was less than 0.01 µM in data set [1]; 0.651 µM in [7]; 0.045 µM in data set [2]; 0.845 µM in data set [3]; more than 500 µM on Interstitial collagenase; 0.058 µM in [5]. The IC50 in data set [6] is 4.27 µM. For the same molecule, the Activity entry (with SK-OV-3; in data set [4]; in the data set on A2780) was “Non-toxic” each time.
